The source made the active and inactive calls. No cut-off for these calls is given here.

For experiment [1], the target named is T1, Mineralocorticoid receptor (Rattus norvegicus) (UniProt P22199).
T1 sequence (whole entry): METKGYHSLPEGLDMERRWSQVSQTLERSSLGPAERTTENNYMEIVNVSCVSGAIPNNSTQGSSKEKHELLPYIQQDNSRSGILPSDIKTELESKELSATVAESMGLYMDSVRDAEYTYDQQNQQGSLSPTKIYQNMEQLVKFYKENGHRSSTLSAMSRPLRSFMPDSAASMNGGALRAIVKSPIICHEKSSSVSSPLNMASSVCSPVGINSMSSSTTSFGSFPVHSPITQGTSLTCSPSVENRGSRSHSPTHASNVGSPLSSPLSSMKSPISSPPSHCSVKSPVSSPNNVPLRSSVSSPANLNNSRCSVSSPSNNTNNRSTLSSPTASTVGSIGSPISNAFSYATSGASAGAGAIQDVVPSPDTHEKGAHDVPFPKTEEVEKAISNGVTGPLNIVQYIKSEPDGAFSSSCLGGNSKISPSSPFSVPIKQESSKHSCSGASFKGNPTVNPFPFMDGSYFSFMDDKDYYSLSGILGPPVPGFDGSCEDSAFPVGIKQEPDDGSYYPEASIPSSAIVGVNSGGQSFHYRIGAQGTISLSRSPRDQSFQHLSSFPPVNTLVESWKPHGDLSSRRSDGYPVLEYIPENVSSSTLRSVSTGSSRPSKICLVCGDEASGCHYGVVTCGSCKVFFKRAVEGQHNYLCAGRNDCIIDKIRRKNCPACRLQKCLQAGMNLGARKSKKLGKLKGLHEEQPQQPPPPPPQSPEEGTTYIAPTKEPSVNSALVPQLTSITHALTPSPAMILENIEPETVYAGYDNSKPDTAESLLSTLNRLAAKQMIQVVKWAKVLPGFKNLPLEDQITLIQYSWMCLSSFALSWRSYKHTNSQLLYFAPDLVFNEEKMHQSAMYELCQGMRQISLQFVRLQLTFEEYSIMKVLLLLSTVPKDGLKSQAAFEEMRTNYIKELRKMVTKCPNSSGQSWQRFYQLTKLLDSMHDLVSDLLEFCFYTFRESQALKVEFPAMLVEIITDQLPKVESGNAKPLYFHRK
Nature of the experiment: Relative binding affinity to the rat mineralocorticoid receptor determined in rat renal cytosol using [3]Ald as ligand. The method, boiled down: (§1)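 Renal cytosol came from male Sprague-Dawley rats (4-8 weeks) adrenalectomized bilaterally 1 or 2 days earlier. It was incubated with various competitor concentrations and about 1 nM [3H]Ald for 42-48 h at 0 °C or 100-120 min at 25 °C. Bound and free steroid were separated by DCC.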

In experiment [2] the target is T1, Mineralocorticoid receptor (Rattus norvegicus). Nature of the experiment: Antagonist activity against Mineralocorticoid receptor was determined after subcutaneous administration in Male Sprague Dawley rats. Type of experiment: functional, organism-based. A digest of the protocol:
(§2)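 Male rats were bilaterally adrenalectomized (bioassay modified from Kagawa). Ald (1 µg/kg) was given sc, immediately followed by test compound in sesame oil sc or orally. Urine was collected from 2 to 6 h after steroid. Potency came from the urinary Na/K ratio of sample versus control, with 95% confidence limits.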

Experiment [3] has the same target. Nature of the experiment: Displacement of [3]Aldosterone from mineralocorticoid receptor of rat renal cytosol at 0 degree Centigrade. The method, boiled down: as §1
Experiment [4] addresses T2, Progesterone receptor (Rattus norvegicus) (UniProt Q63449).
T2 sequence (whole entry): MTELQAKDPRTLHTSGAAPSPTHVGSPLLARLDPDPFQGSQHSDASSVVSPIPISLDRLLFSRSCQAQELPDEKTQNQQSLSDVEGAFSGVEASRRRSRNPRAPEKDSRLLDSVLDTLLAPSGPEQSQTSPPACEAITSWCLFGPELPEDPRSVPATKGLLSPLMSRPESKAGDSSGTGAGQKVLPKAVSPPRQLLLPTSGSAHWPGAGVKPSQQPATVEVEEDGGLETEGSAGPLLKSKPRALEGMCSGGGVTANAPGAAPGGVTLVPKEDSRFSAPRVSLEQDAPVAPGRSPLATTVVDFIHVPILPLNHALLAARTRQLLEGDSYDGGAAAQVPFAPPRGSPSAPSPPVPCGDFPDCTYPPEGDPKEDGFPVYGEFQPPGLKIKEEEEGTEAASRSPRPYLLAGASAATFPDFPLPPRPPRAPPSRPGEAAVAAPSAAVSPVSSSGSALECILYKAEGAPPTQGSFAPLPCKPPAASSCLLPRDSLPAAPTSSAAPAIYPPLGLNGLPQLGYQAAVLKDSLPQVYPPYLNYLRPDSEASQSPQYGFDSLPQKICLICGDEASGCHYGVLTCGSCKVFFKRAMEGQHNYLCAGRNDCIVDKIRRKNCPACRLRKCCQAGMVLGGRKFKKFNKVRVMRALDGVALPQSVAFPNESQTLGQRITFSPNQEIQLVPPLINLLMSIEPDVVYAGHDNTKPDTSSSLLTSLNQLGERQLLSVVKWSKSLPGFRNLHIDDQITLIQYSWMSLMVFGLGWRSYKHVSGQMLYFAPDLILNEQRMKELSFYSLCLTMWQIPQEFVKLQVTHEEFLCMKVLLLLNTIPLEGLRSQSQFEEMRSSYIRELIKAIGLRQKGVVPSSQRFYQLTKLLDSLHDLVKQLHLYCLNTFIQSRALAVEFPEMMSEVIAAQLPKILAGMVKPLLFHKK
The experiment in a line: Relative binding affinity against progesterone receptor determined in rat […] cytosol using [3H]DHT as ligand.

Experiment [5] concerns the target T1, Mineralocorticoid receptor (Rattus norvegicus). Nature of the experiment: Antagonist activity against Mineralocorticoid receptor after subcutaneous administration in Male Sprague Dawley rats; (+) =positive. It is filed as functional, organism-based. The note with it: filed as antagonist. A digest of the protocol:
as §2

Experiment [6] shares this target. Nature of the experiment: Antagonist activity against Mineralocorticoid receptor after oral administration in Male Sprague Dawley rats; (-) = negative. Type of experiment: functional, organism-based. A digest of the protocol:
as §2

For experiment [7] the target is unchanged. The experiment in a line: Relative binding affinity against mineralocorticoid receptor determined in rat renal cytosol using [3]Ald as ligand. The method, boiled down: as §1
For experiment [8] the target is unchanged. The experiment in a line: Agonist activity against Mineralocorticoid receptor was determined after subcutaneous administration in Male Sprague Dawley rats; (+) =positive. It is filed as functional, organism-based. The note with it: filed as agonist.
The target is the same in experiment [9]. The experiment in a line: Antagonist activity against Mineralocorticoid receptor after oral administration in Male Sprague Dawley rats; (+) =positive. It is filed as functional, organism-based. The note with it: filed as antagonist. The method, boiled down: as §2
The species named for experiment [10] is Rattus norvegicus. The experiment in a line: Displacement of [3H]promegestone from progestin receptor of rat uterine cytosol at 0 degree Centigrade. A digest of the protocol: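 Uteri from estradiol-primed rats supplied the cytosol. It was incubated with various competitor concentrations and about 1 nM [3H]promegestone for 16-20 h at 0 °C. Bound and free steroid were separated by DCC. RBA (progesterone = 100%) = 100 × ratio of the 50%-inhibition concentrations of standard and competitor.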

For experiment [11], the target named is T1, Mineralocorticoid receptor (Rattus norvegicus). Nature of the experiment: Antagonist activity against Mineralocorticoid receptor after po administration in Male Sprague Dawley rats; (-) = negative. Type of experiment: functional, organism-based. A digest of the protocol:
as §2

Experiment [12] shares this target. The experiment in a line: Relative anti-mineralocorticoid potency compared to Spironolactone after oral administration. Type of experiment: functional, organism-based. A digest of the protocol: as §2

Turning to `CC12CCC(=O)C=C1C=CC1C2C=CC2(C)C1C1CC1[C@@]21CCC(=O)O1` (stereo partly drawn), the RBA in [1] is 320%; in experiment [3], 290%; in [4] it was 210%. Further, the outcome in [2] was inactive.
On to `C[C@]12CCC(=O)C=C1C=C[C@@H]1[C@@H]2CC[C@@]2(C)[C@H]1CC[C@@]21CCC(=O)O1`, for which the RBA in experiment [1] was found to be 2.9%; in [7], 1.7%. The Activity result in [5] is “Antagonist”. Moreover, the outcome in experiment [6] was inactive.
Regarding `CC(C)(C)C(=O)S[C@@H]1CC2=CC(=O)CCC2(C)C2C=CC3(C)C(CC[C@@]34CCC(=O)O4)C21` (stereo partly drawn), the figures for the RBA in [1], in experiment [3] and in experiment [4] were 42%, 46% and 38%, respectively. For the same compound, the Activity entry in experiment [5] was “Antagonist”.
On to `CC12C=CC(=O)C=C1C[C@@H](SC(=O)c1ccccc1)C1C2C=CC2(C)C1CC[C@@]21CCC(=O)O1` (stereo partly drawn), for which the RBA in experiment [1] worked out at 37%; in experiment [7], 3.7%. Also, the result in experiment [2] was inactive. Further, the Activity result in [8] is “Agonist”.
In the case of `CC(=O)S[C@@H]1CC2=CC(=O)CCC2(C)C2C=CC3(C)C(C4CC4[C@@]34CCC(=O)O4)C21` (stereo partly drawn), the RBA in experiment [1] is > 1000%; in experiment [7], 370%; in experiment [4], 89%. Besides, in experiment [2], the result was inactive.
As to `CC(=O)S[C@@H]1CC2=CC(=O)CC[C@]2(C)[C@H]2CC[C@@]3(C)[C@@H](CC[C@@]34CCC(=O)O4)[C@H]12`, the RBA in [1] is 15%; in experiment [7] it was 3.2%; in experiment [10], 2.6%. The Activity entry in experiment [5] and in experiment [9] was “Antagonist” in each case. In addition, in [2], the outcome was inactive.
In the case of `CC12C=CC(=O)C=C1CCC1C2C=CC2(C)C1CC[C@@]21CCC(=O)O1` (stereo partly drawn), the values for the RBA in experiment [1], in experiment [7] and in experiment [10] were 71%, 120% and 7.5%, respectively. In [2], the outcome was inactive. Moreover, the Activity entry in experiment [8] is “Agonist”.
Consider `CC12CCC(=O)C=C1C1CC1C1C2C=CC2(C)C1C1CC1[C@@]21CCC(=O)O1` (stereo partly drawn), for which the RBA in experiment [1] is 760%; in experiment [3], 300%; in experiment [10], 540%. Also, the outcome in [2] was inactive.
Consider `CC12CCC(=O)C=C1CCC1C2C=CC2(C)C1C1CC1[C@@]21CCC(=O)O1` (stereo partly drawn), for which the RBA in [1] was 650%; in experiment [3], 310%.
In the case of `CC(C)(C)C(=O)S[C@@H]1CC2=CC(=O)C=CC2(C)C2C=CC3(C)C(CC[C@@]34CCC(=O)O4)C21` (stereo partly drawn), the results for the RBA in experiment [1], in experiment [7] and in [4] were 530%, 1000% and 18%, respectively. Moreover, the Activity entry in experiment [5] and in experiment [9] was “Antagonist” in each case. The result in experiment [11] was inactive.
With `CC12CCC(=O)C=C1C[C@@H](SC(=O)c1ccccc1)C1C2C=CC2(C)C1CC[C@@]21CCC(=O)O1` (stereo partly drawn), the figures for the RBA in experiment [1], in experiment [3] and in [10] were 18%, 11% and 25%, respectively. Also, the outcome in [2] was inactive.
For `CC12C=CC(=O)C=C1[C@H]1C[C@H]1C1C2C=CC2(C)C1CC[C@@]21CCC(=O)O1` (stereo partly drawn), the RBA in experiment [1] stood at 48%; in experiment [7] it was 32%; in experiment [4], 1.9%. Moreover, in experiment [5], the Activity entry was “Antagonist”. Besides, the outcome in experiment [6] and in [11] was inactive. The compound also gave a Relative potency in experiment [12] of 1.31.
As for `CC(=O)S[C@@H]1CC2=CC(=O)C=CC2(C)C2C=CC3(C)C(CC[C@@]34CCC(=O)O4)C21` (stereo partly drawn), the RBA was determined as 71% in experiment [1], 23% in [7] and 3.9% in [4]. The Activity entry in [5] and in [9] was “Antagonist” each time. Also, the outcome in [2] was inactive. The compound further returned a Relative potency in [12] of 0.77.
Consider `CC12C=CC(=O)C=C1CCC1C2C=CC2(C)C1C1CC1[C@@]21CCC(=O)O1` (stereo partly drawn), for which the values for the RBA in experiment [1] and in experiment [7] were 440% and 220%, respectively.

These data come from ChEMBL document CHEMBL1123888, “Aldosterone antagonists. 2. Synthesis and biological activities of 11,12-dehydropregnane derivatives” (J Med Chem, 1987).
